In ChEMBL document CHEMBL4373706, “Discovery of Inhibitors of Aurora/PLK Targets as Anticancer Agents” (J Med Chem, 2019):
In brackets after ≈: the same amount, converted by molar mass. Activity calls are given as the source filed them. The calls are words filed in the database; no cut-off is given here.

Key:
[1] = Half life in Sprague-Dawley rat at 10 mg/kg, iv administered […] by LC-MS/MS analysis; assay type: ADME, organism-based; details: in vivo
[2] = Oral bioavailability in Sprague-Dawley rat at 50 mg/kg administered via gastric gavage by LC-MS/MS analysis; assay type: ADME, organism-based; details: in vivo
[3] = AUC (0 to infinity) in Sprague-Dawley rat at 50 mg/kg, po administered via gastric gavage by LC-MS/MS analysis; assay type: ADME, organism-based; parameters: dose 50 mg/kg, time infinity, route oral; details: in vivo
[4] = Cmax in Sprague-Dawley rat at 50 mg/kg, po administered via gastric gavage by LC-MS/MS analysis; assay type: ADME, organism-based; parameters: dose 50 mg/kg, route oral; details: in vivo
[5] = Solubility of the compound in water; assay type: physicochemical
Summary of the method: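 Solubility of the compound measured at 25±0.2°C, separately in water and in DMSO; reported in µg/mL.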

HCT-116 [6] = assay: Cell cycle arrest in human HCT116 cells assessed as increase in accumulation at G2/M phase measured after 24 to 48 hrs by propidium iodide staining-based flow cytometry; assay type: functional
HCT-116 [7] = assay: Inhibition of colony formation in human HCT116 cells at 10 uM incubated for 48 hrs followed by supplemented with fresh medium every 3 days for 2 weeks by crystal violet staining-based assay; assay type: functional, cell-based
Homo sapiens = organism: Homo sapiens; assay: Inhibition of AURKA/PLK1 in human HCT116 cells assessed as increase in histone H3 Ser10 phosphorylation measured after 24 to 48 hrs by Western blot analysis; assay type: cell-based
[8] = molecular target: T1, Mitogen-activated protein kinase 15 (Homo sapiens, UniProt Q8TD08); assay: Binding affinity to wild-type human partial length ERK8 (M1 to P437 residues) expressed in bacterial expression system measured after 1 hr by kinomescan method; details: pooled result: one value given for 7 cell lines, strains, targets or settings
T1 sequence (Q8TD08 whole entry): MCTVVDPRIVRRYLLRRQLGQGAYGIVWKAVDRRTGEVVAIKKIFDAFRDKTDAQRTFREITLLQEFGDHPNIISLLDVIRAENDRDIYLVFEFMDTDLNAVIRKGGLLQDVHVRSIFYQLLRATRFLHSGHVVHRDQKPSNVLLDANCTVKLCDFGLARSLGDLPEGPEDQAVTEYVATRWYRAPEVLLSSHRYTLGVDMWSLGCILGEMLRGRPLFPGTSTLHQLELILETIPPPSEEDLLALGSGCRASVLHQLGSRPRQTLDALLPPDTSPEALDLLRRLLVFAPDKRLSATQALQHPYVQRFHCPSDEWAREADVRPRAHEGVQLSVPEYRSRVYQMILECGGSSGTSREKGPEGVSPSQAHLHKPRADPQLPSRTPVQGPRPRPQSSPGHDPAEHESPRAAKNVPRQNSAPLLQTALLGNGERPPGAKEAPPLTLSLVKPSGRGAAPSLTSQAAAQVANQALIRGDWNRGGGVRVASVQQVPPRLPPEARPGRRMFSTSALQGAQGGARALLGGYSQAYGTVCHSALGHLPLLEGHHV

[9] = molecular target: Serine/threonine-protein kinase PLK1 (Homo sapiens, UniProt P53350); assay: Binding affinity to wild-type human partial length PLK1 (A33 to F325 residues) expressed in mammalian expression system measured after 1 hr by kinomescan method
Sequence of Serine/threonine-protein kinase PLK1 (P53350 whole entry, the tested form may be a part): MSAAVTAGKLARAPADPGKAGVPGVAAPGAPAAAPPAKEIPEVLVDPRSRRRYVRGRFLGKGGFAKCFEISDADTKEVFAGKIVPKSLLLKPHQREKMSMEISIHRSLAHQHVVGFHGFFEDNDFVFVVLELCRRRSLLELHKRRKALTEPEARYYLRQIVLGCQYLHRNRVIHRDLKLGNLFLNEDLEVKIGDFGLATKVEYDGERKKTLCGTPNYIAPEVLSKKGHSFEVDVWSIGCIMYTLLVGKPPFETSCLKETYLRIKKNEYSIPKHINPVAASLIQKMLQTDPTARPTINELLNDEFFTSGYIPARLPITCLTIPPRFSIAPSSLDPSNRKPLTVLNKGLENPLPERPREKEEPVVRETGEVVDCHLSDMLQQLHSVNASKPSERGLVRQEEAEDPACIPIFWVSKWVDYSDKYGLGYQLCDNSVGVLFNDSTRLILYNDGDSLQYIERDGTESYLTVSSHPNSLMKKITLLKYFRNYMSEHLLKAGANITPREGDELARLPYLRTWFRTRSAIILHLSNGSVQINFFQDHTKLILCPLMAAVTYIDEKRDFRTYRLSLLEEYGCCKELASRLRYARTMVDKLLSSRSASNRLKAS
Summary of the method: (§1)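 KINOMEscan competition binding assay. A 321-kinase panel was first screened at 10 μM compound, and binding affinities were then determined for Aurora and PLK family members.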

[10] = molecular target: Serine/threonine-protein kinase PLK2 (Homo sapiens, UniProt Q9NYY3); assay: Binding affinity to wild-type human partial length PLK2 (H58 to F354 residues) expressed in mammalian expression system measured after 1 hr by kinomescan method; summary of the method: as §1
Sequence of Serine/threonine-protein kinase PLK2 (Q9NYY3 whole entry, the tested form may be a part): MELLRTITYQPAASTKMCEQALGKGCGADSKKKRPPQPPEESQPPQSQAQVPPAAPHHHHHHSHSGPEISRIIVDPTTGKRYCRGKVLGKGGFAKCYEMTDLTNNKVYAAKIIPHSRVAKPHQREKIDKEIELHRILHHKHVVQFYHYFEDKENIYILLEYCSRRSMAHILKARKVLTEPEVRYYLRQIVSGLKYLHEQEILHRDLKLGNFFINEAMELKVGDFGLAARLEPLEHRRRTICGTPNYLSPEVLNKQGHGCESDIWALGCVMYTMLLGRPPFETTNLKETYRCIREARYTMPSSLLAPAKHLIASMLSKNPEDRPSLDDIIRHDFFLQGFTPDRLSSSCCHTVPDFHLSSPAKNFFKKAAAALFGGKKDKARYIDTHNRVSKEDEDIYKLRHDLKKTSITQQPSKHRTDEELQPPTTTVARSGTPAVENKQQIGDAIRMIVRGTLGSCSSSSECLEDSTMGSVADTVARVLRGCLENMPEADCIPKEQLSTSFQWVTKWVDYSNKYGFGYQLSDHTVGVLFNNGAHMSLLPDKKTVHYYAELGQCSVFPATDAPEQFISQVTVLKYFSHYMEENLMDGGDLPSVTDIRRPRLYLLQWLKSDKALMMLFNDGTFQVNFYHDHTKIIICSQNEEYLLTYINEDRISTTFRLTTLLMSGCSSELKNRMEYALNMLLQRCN

Aurora kinase B = Aurora kinase B (Homo sapiens, UniProt Q96GD4); assay: Binding affinity to wild-type human partial length AURKB (D25 to A303 residues) expressed in mammalian expression system measured after 1 hr by Kinomescan method; summary of the method: as §1
Sequence of Aurora kinase B (Q96GD4 whole entry, the tested form may be a part): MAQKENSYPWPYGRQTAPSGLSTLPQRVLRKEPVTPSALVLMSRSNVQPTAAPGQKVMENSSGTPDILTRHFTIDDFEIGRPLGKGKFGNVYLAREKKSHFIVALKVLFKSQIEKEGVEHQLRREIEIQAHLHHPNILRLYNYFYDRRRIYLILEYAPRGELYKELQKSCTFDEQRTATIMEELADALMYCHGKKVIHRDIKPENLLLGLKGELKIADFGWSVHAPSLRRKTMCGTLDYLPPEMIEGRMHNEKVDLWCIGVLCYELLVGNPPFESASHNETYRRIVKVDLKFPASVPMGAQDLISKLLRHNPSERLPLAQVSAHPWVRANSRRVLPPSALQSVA

HCT-116 [11] = assay: Cell cycle arrest in human HCT116 cells assessed as accumulation at G2/M phase at 5 uM measured after 24 to 48 hrs by propidium iodide staining-based flow cytometry (reference value: 3.37%); assay type: functional
HCT-116 [12] = assay: Induction of apoptosis in human HCT116 cells assessed as apoptotic cell population at 1 uM measured after 48 hrs by Annexin V-FITC/propidium iodide staining-based flow cytometry (reference value: 5.9%); assay type: functional
HCT-116 [13] = assay: Antiproliferative activity against human HCT116 cells measured after 48 hrs by MTT assay; assay type: functional, cell-based; details: HCT-116, 48 h
Summary of the method: (§2)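 Cells were exposed to a range of compound concentrations for 48 h. MTT reagent was then added and absorbance read at 490 nm. Viability was normalized to vehicle control set as 100%, from n = 3 independent experiments, and IC50 was taken from the dose–response curves.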

MCF7 = assay: Antiproliferative activity against human MCF7 cells measured after 48 hrs by MTT assay; assay type: functional, cell-based; details: MCF7, 48 h; summary of the method: as §2
Calu-6 = assay: Antiproliferative activity against human Calu6 cells measured after 48 hrs by MTT assay; assay type: functional, cell-based; details: Calu-6, 48 h; summary of the method: as §2
[14] = Cmax in Sprague-Dawley rat at 10 mg/kg, iv administered […] by LC-MS/MS analysis; assay type: ADME, organism-based; parameters: dose 10 mg/kg, route intravenous; details: in vivo
[15] = AUC (0 to infinity) in Sprague-Dawley rat at 10 mg/kg, iv administered […] by LC-MS/MS analysis; assay type: ADME, organism-based; parameters: dose 10 mg/kg, route intravenous, time infinity; details: in vivo
HCT-116 [16] = assay: Antitumor activity against human HCT116 cells xenografted in BALB/c mouse assessed as reduction in tumor growth at 5 mg/kg, iv administered every 3 days for 24 days measured at 3 days interval during compound dosing; assay type: functional, organism-based
HCT-116 [17] = assay: Antitumor activity against human HCT116 cells xenografted in BALB/c mouse assessed as reduction in tumor size at 10 mg/kg, iv administered every 3 days for 24 days measured at 3 days interval during compound dosing relative to control; assay type: functional; parameters: scale not given: the % may be the effect or the level left
HCT-116 [18] = assay: Antitumor activity against human HCT116 cells xenografted in BALB/c mouse assessed as survival rate at 1 mg/kg, iv administered every 3 days for 60 days relative to control; assay type: functional; details: HCT-116, iv
HCT-116 [19] = assay: Antitumor activity against human HCT116 cells xenografted in BALB/c mouse assessed as survival rate at 10 mg/kg, iv administered every 3 days for 60 days relative to control; assay type: functional; details: HCT-116, iv
HCT-116 [20] = assay: Antitumor activity against human HCT116 cells xenografted in BALB/c mouse assessed as mean survival days at 5 mg/kg, iv administered every 3 days for 60 days (reference value: 25 day); assay type: functional
HCT-116 [21] = assay: Antitumor activity against human HCT116 cells xenografted in BALB/c mouse assessed as mean survival days at 10 mg/kg, iv administered every 3 days for 60 days (reference value: 25 day); assay type: functional

SMILES: O=C(Nc1ccc2cc(C(=O)Nc3nccs3)ccc2c1)c1ccc(Cl)c(Cl)c1
- half-life [1]: 16.2 h
- F [2]: 65%
- AUC [3]: 819.495 µg·h/mL
- Cmax [4]: 25.1 µg/mL
- solubility [5]: 9.6 µg/mL (≈ 21.7 µM)
- Activity (HCT-116 [6]): Dose-dependent effect
- inhibition (HCT-116 [7]): Active
- inhibition (Homo sapiens): Active
- Kd [8]: 5320 nM
- Kd [9]: 55 nM
- Kd [10]: 272 nM
- Kd (Aurora kinase B): 78 nM
- Activity (HCT-116 [11]): 10.06%
- Activity (HCT-116 [12]): 41.1%
- IC50 (HCT-116 [13]): 400 nM
- IC50 (MCF7): 2300 nM
- IC50 (Calu-6): 5300 nM
- Cmax [14]: 78.5 µg/mL
- AUC [15]: 1260.761 µg·h/mL
- Activity (HCT-116 [16]): Active
- Activity (HCT-116 [17]): 75%
- survival at 1 mg/kg (HCT-116 [18]): > 25%
- survival at 10 mg/kg (HCT-116 [19]): 80%
- MSD (HCT-116 [20]): 45 days
- MSD (HCT-116 [21]): >20 days
